Assay results published in PMC5819594 (Nano letters, 2017).
“Also recorded” adds a separate entry of the source. No end group written: not given here.

How the values were obtained:
glioblastomas = details: mice, cited from earlier work
MCF10CA1a tumors [1] = details: cited from earlier work
[2] = tested on: tumor vessels of treated MCF10CA1a tumors; assay: NW homing to residual treated tumors; type: in vivo, mice; details: for NW-positive tumor vessels: treated tumors after three weeks, five hours after last injection, n = 3/group
Outline: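 MCF10CA1a tumor mice were treated for three weeks with FAM-labeled peptide-NWs. Five hours after the last injection, mice were perfused through the heart with PBS and tissues collected. Tumor sections were stained with anti-CD31 and DAPI and examined by confocal microscopy. Percentage of NW-positive vessels was scored in 10 random areas per section, n = 3/group, mean ±SD.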

[3] = tested on: tumor blood vessels (CD31); assay: CD31 blood vessel count in treated tumors; type: in vivo; details: n = 3 mice per group; for average blood vessel count: CD31, 10 random fields at 20×
Outline: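 Residual MCF10CA1a orthotopic tumors came from nude mice given peptide-coated NWs i.v. every other day for 3 weeks (7.5mg iron/kg), with a PBS control. Sections were stained with anti-CD31 and imaged by confocal microscopy. Vessels per field were counted, and groups were compared by one-way ANOVA with Tukey's post hoc test.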

[4] = tested on: MCF10CA1a orthotopic tumor xenografts; assay: anti-tumor efficacy, MCF10CA1a breast cancer model; type: in vivo, human tumor cells in BALB/c nude mice; details: for reduction of tumor volume versus PBS: i.v. every other day for 3 weeks, 7.5 mg of iron/kg, at three weeks
p32 [5] = target: T1, p32 (Homo sapiens, UniProt Q07021); assay: fluorescence anisotropy; type: binding
T1 sequence (Q07021 74-282): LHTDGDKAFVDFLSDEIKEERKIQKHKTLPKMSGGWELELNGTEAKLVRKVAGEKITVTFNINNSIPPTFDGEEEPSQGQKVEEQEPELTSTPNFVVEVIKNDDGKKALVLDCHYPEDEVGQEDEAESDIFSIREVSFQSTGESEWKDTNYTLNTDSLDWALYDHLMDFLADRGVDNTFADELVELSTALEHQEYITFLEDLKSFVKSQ

MCF10CA1a tumors [6] = assay: tumor homing of homing peptide-D[KLAKLAK]2-NWs, MCF10CA1a; type: in vivo, human tumor cells in BALB/c nude mice; details: for tumor homing and penetration of chimeric peptide-NWs: confocal microscopy
NRP-1 = assay: peptide binding to NRP-1 before and after uPA treatment; details: control peptide with active CendR motif, with and without uPA
MCF10CA1a tumors [7] = assay: TUNEL staining of treated tumors; type: in vivo, human tumor cells in BALB/c nude mice; details: treated tumors after three weeks
MCF10CA1a tumors [8] = assay: histology; type: in vivo, human tumor cells in BALB/c nude mice; details: end of 3-week treatment, H&E
Outline: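 Orthotopic MCF10CA1a xenografts in BALB/c nude mice were treated i.v. with peptide-coated NWs every other day for 3 weeks at 7.5mg iron/kg. At the end of treatment, residual tumors were sectioned and stained with hematoxylin and eosin.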

MMTV-PyMT tumors = assay: tumor homing in MMTV-PyMT model; type: in vivo, mouse; details: MMTV-PyMT transgenic breast cancer mice
[9] = mouse, in vivo
[10] = tested on: MCF10CA1a cultured tumor cells; assay: cell death and caspase-3 activation in cultured tumor cells; type: cell-based, human; details: Figure S8
[11] = tested on: 4T1 mouse breast cancer tumors; assay: tumor homing in 4T1 model; type: in vivo; details: 4T1 breast tumor model
Outline: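 4T1 cells were maintained in DMEM with 10% FBS and 1% Glutamine-Pen-Strep at 37°C/5% CO2. 1 × 10^6 cells were implanted subcutaneously in the flanks of 4-week-old BALB/c mice. Peptide-coated NWs were assessed for homing to tumor vasculature and extravascular tumor tissue.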

tumors = details: cited from earlier work
[12] = tested on: tumor-associated macrophages/myeloid cells; details: ref Laakkonen et al., 2004; Fogal et al., 2008; cited from earlier work
p32 [13] = target: T1, p32; details: LyP-1 linearized; no reference given; cited from earlier work
tumor macrophages = details: LyP-1 alone, without drug, tumor macrophages in particular; cited from earlier work
LinTT1 = target: T2, LinTT1 (also: FAM-labeled); assay: fluorescence anisotropy
T2 chain: AKRGARSTA

Molecule: CGKRK-D[KLAKLAK]2 [CGKRK-D[KLAKLAK]2-NWs, reference compound]
- lifespan in glioblastoma (glioblastomas; more aggressive glioblastoma model): a substantial prolongation of the lifespan of the mice
- tumor growth in glioblastoma (glioblastomas; one glioblastoma model): the growth of tumors was essentially completely suppressed
- tumor homing of CGKRK-D[KLAKLAK]2-NWs (as shown previously) (MCF10CA1a tumors [1]): accumulated in tumor blood vessels, without penetrating into extravascular tumor tissue
- NW-positive tumor vessels [2]: 20%
- average blood vessel count [3]: almost similar to LinTT1NW
- reduction of tumor volume versus PBS [4]: about 50%

Molecule: AKRGARSTA [LinTT1]
- Kd (p32 [5]): 8.7 µM

Molecule: CGKRKRA-D[KLAKLAK]2 [CGKRKRA-D[KLAKLAK]2-NWs]
- tumor homing and penetration of chimeric peptide-NWs (MCF10CA1a tumors [6]): primarily localized with tumor blood vessels similar to LyP1

Molecule: CGRKR(NH2)-D[KLAKLAK]2 [CGRKR(NH2)-D[KLAKLAK]2-NWs]
- tumor homing and penetration of chimeric peptide-NWs (MCF10CA1a tumors [6]): primarily localized with tumor blood vessels similar to LyP1

Molecule: RPARPAR
- binding to NRP-1 regardless of uPA (NRP-1): bound only to NRP-1 regardless of uPA treatment

Molecule: LinTT1-D[KLAKLAK]2 [LinTT1-D[KLAKLAK]2-NWs]
- tumor homing and penetration of chimeric peptide-NWs (MCF10CA1a tumors [6]): highly effective in extravasating and penetrating tumor parenchyma; also recorded: superior to other chimeric peptide-NWs; also recorded: partially co-localize with tumor blood vessels (CD31), but most of the NWs are outside the blood vessels in the extravascular tumor tissue
- tumor accumulation relative to CGKRK-D[KLAKLAK]2-NWs (MCF10CA1a tumors [6]; quantified NW fluorescence): over 7 fold
- apoptosis by TUNEL staining (MCF10CA1a tumors [7]): apoptosis in the LinTT1D[KLAKLAK]2-NW tumor rims, where it co-localized with the NWs
- NW-positive tumor vessels [2]: Approximately 68%
- accumulation in treated tumors ([2]; tumors treated with LinTT1D(KLAKLAK)2-NWs for 3 weeks): no apparent decline in accumulation
- necrosis and apoptotic nuclei in residual tumors (MCF10CA1a tumors [8]): extensive necrosis and a thin rim of tumor tissue around the necrotic core that contained many apparently apoptotic nuclei
- average blood vessel count [3]: marked reduction of blood vessels
- reduction of blood vessels versus PBS control ([3]; CD31, after treatment): more than 6 fold
- anti-tumor activity ([4]; 3 weeks, 7.5 mg of iron/kg i.v. every other day): essentially no tumor growth; also recorded: more effective than the previous NPs
- reduction of tumor volume versus PBS [4]: about 90%
- mice in which tumor seemed to have disappeared ([4]; one of two experiments, 3 weeks): four out of 6 mice
- tumors regressed ([4]; proportion of tumors, LinTT1D(KLAKLAK)2-NW group): 10/14
- tumor homing, MMTV-PyMT (MMTV-PyMT tumors): efficiently homed to the vasculature of the 4T1 and MMTV-PyMT tumors, accumulating also in extravascular tumor tissue
- toxicity [9]: no significant toxicity
- cell death and caspase-3 activation [10]: cell death accompanied by activation of caspase-3
- tumor homing, 4T1 [11]: efficiently homed to the vasculature of the 4T1 and MMTV-PyMT tumors, accumulating also in extravascular tumor tissue

Molecule: CGNKRTRGC [LyP-1]
- tumor homing and penetration of LyP-1 (tumors): capable of penetrating into tumors and accumulates in the extravascular tumor tissue
- overlap with tumor-associated macrophages/myeloid cells [12]: substantial overlap with tumor-associated macrophages/myeloid cells in tumor tissue
- p32-binding activity (p32 [13]): no detectable p32-binding activity
- apoptosis in cells that take up the peptide (tumor macrophages): causes apoptosis in the cells that take up the peptide most avidly, tumor macrophages in particular

Molecule: CGKRK
- tumor homing and penetration of free peptide (tumors; CGKRK (no reference at the statement)): does not extravasate and penetrate beyond tumor vessels

B1: p32 (gC1qR/HABP) (protein)
chain: T1 sequence (Q07021 74-282)
- Kd (LinTT1): 8.7 µM
